PMC10448036 (International Journal for Parasitology: Drugs and Drug …, 2023)
Where two headings read alike, the source gives them in different places. Marks after values point to notes of the source that are not given here.

Columns and labels:
[1] = tested on: breast cancer resistance protein (BCRP); settings: ref Pérez et al., 2009; cited from earlier work
[2] = tested on: gastrointestinal nematodes; settings: cattle, ref Leathwick and Miller (2013), cited from earlier work
susceptible H. contortus = settings: single dose, sheep, absence of resistance, cited from earlier work
[3] = tested on: multiple resistant gastrointestinal nematodes (mainly H. contortus); test: Faecal egg count reduction test; format: in vivo, lambs; settings: for Nematode egg counts (mean): arithmetic mean; for Efficacy (%) [CI] (FECRT): 95% CI, Coles et al. (1992) formula
[4] = Plasma disposition kinetics; format: in vivo, lambs; settings: for AUC0-LOQ / AUC0-∞: closantel in plasma, lambs
P-gp = settings: ref Lespine et al., 2006; cited from earlier work
[5] = tested on: Nematodirus spp., Oesphagostomum spp. and Trichuris ovis; test: Adult nematode counts at necropsy; format: in vivo; settings: 13 days post-treatment, sc and oral, lambs n = 2 per group
Outline: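 Naturally parasitized lambs, ranked by epg and split into groups of 10, were dosed on day 0 by individual weight with two test compounds, alone or combined. The first was given at 5 mg/kg sc or 10 mg/kg oral, the second at 0.2 mg/kg sc or oral. An untreated control group was kept. At 13 and 28 days post-treatment, two random animals per group were killed by captive bolt and exsanguinated.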

[6] = tested on: Other genera (Trichostrongylus spp.; Teladorsagia spp. and Oesophagostomum spp.); test: L3 from pooled faecal cultures, by genus; format: in vivo, lambs
Outline: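 Naturally parasitized lambs (groups of 10) were dosed by weight on day 0 with two test compounds, alone or combined: the first at 5 mg/kg sc or 10 mg/kg oral, the second at 0.2 mg/kg sc or oral; untreated controls were kept. Rectal faeces were counted for epg by modified McMaster. Pooled group faecal cultures at days −1, 13, 22 and 28 gave L3 typed to genus. Genus efficacy = 100×(1−T/C) on arithmetic-mean epg partitioned by each genus's L3 proportion.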

[7] = Adverse events / tolerability; format: in vivo; settings: lambs, sc and oral treatments
[8] = most species, ref Zulalian et al., 1994; cited from earlier work
H. contortus population = settings: SUL experimental farm, ref Castells, personal communication; cited from earlier work
Haemoncus spp. = test: L3 from pooled faecal cultures, by genus; format: in vivo, lambs
plasma proteins = settings: ref Mohammed Ali and Bogan, 1987; Hennessy, 1993; cited from earlier work
[9] = ref Hennessy and Ali, 1997; cited from earlier work
[10] = Day 2 post-treatment, oral (CLO 10 mg/kg, MXD 0.2 mg/kg)
[11] = Day 2 post-treatment, subcutaneous (CLO 5 mg/kg, MXD 0.2 mg/kg)
[12] = Day 6 post-treatment, oral (CLO 10 mg/kg, MXD 0.2 mg/kg)
[13] = Day 6 post-treatment, subcutaneous (CLO 5 mg/kg, MXD 0.2 mg/kg)
[14] = Day 10 post-treatment, oral (CLO 10 mg/kg, MXD 0.2 mg/kg)
[15] = Day 13 post-treatment, oral (CLO 10 mg/kg, MXD 0.2 mg/kg)
[16] = Day 13 post-treatment, subcutaneous (CLO 5 mg/kg, MXD 0.2 mg/kg)
[17] = Day 22 post-treatment, oral (CLO 10 mg/kg, MXD 0.2 mg/kg)
[18] = Day 22 post-treatment, subcutaneous (CLO 5 mg/kg, MXD 0.2 mg/kg)
[19] = Day 28 post-treatment, oral (CLO 10 mg/kg, MXD 0.2 mg/kg)
[20] = Day 28 post-treatment, subcutaneous (CLO 5 mg/kg, MXD 0.2 mg/kg)
[21] = 22 days post-treatment, subcutaneous
[22] = CLO co-administered with MXD by the sc route vs CLO alone, P < 0.05
[23] = CLO 10 mg/kg oral alone (CLOoral)
[24] = 28 days post-treatment, subcutaneous

SMILES	Nematode egg counts (mean) [3, 10]	Nematode egg counts (mean) [3, 11]	Nematode egg counts (mean) [3, 12]	Nematode egg counts (mean) [3, 13]	Nematode egg counts (mean) [3, 14]	Efficacy (%) [CI] (FECRT) [3, 15]	Nematode egg counts (mean) [3, 15]	Efficacy (%) [CI] (FECRT) [3, 16]	Nematode egg counts (mean) [3, 16]	Efficacy (%) [CI] (FECRT) [3, 17]	Nematode egg counts (mean) [3, 17]	Efficacy (%) [CI] (FECRT) [3, 18]	Nematode egg counts (mean) [3, 18]	Efficacy (%) [CI] (FECRT) [3, 19]	Nematode egg counts (mean) [3, 19] [epg]	Efficacy (%) [CI] (FECRT) [3, 20]	Nematode egg counts (mean) [3, 20] [epg]	Quantified in plasma up to ([4]; post oral treatment)	Quantified in plasma up to ([4]; post sc treatment)	Fate of Nematodirus spp., Oesphagostomum spp. and Trichuris ovis [5]	other results
CO/N=C1\C[C@]2(C[C@@H]3C[C@@H](C/C=C(\C)C[C@@H](C)/C=C/C=C4\CO[C@@H]5[C@H](O)C(C)=C[C@@H](C(=O)O3)[C@]45O)O2)O[C@H](/C(C)=C/C(C)C)[C@H]1C [MXD, moxidectin]	240 ^ab epg	150 ^ab epg	340 ^ab epg	250^a epg	530 ^bc epg	80 [62–89] %	1140 ^b epg	92 [85–96] %	430 ^b epg	82 [53–93] %	888 ^b epg	80 [61–90] %	975 ^b epg	61 [6–84] %	1525	74 [38–89] %	1013	≤ 25 days	up to 28 days	efficiently eliminated	Interaction with BCRP [1]: identified as a BCRP substrate; Efficacy ([2]; oral treatment): 91.1%; Efficacy ([2]; sc injection): 55.5%; Protection against reinfection up to (susceptible H. contortus; ref Kerboeuf et al., 1995): ≤ 35 days; AUC0-LOQ after the oral treatment as share of that after the sc treatment ([4]; MXD 0.2 mg/kg oral vs sc): 33%; Interaction with mammalian P-gp (P-gp): much weaker compared with ivermectin; Efficacy (%) ([6]; 13 days post-treatment, oral): 0%; Efficacy (%) ([6]; 22 days post-treatment, oral): 0%; Efficacy (%) [6, 21]: 0%; Efficacy (%) ([6]; 28 days post-treatment, oral): 0%; Adverse events [7]: No adverse events were observed; Dose excreted unchanged in the faeces [8]: 90%; Efficacies of single dose (H. contortus population): above 85%; Efficacy (%) (Haemoncus spp.; 13 days post-treatment, oral): 100%; Efficacy (%) (Haemoncus spp.; 22 days post-treatment, oral): 100%; Efficacy (%) (Haemoncus spp.; [21]): 100%; Efficacy (%) (Haemoncus spp.; 28 days post-treatment, oral): 100%
Cc1cc(C(C#N)c2ccc(Cl)cc2)c(Cl)cc1NC(=O)c1cc(I)cc(I)c1O (centres unmarked) [CLO, closantel]	630 ^b epg	790 ^b epg	550 ^b epg	530 ^b epg	770^c epg	84 [71–91] %	890 ^b epg	85 [72–92] %	830 ^b epg	83 [73–89] %	850 ^b epg	82 [67–91] %	863 ^b epg	66 [36–82] %	1350	84 [57–94] %	650	up to 28 days	up to 28 days	survive	Binding to plasma proteins (plasma proteins): > 99%; Protection against reinfection up to (susceptible H. contortus; ref Hall et al., 1981): up to 28 days; Efficacy (FECRT) ([3]; 13 days post-treatment, drug alone, over the sc and oral treatments): 84 to 85%; Longer MRT after co-administration [4, 22]: 42%; Longer T½el after co-administration [4, 22]: 39%; Plasma drug exposure (AUC0-LOQ) lower after oral than after sc treatment ([4]; CLO oral 10 mg/kg vs sc 5 mg/kg, P < 0.05): 34%; AUC0-LOQ ([4]; CLO 5 mg/kg sc alone (CLOSC)): 1570 ± 419^ab μg.d/mL; AUC0-∞ ([4]; CLO 5 mg/kg sc alone (CLOSC)): 2231 ± 662^ab μg.d/mL; AUC0-LOQ [4, 23]: 1042 ± 170^c μg.d/mL; AUC0-∞ [4, 23]: 1438 ± 367^b μg.d/mL; Efficacy (%) ([6]; 22 days post-treatment, oral): 96%; Efficacy (%) [6, 21]: 100%; Efficacy (%) [6, 24]: 99%; Adverse events [7]: No adverse events were observed; Efficacies of single dose (H. contortus population): above 85%; Efficacy (%) (Haemoncus spp.; 22 days post-treatment, oral): 4%; Efficacy (%) (Haemoncus spp.; [21]): 0%; Efficacy (%) (Haemoncus spp.; 28 days post-treatment, oral): 9%; Efficacy (%) (Haemoncus spp.; [24]): 1%; Biodegradation by the ruminal fluid [9]: not exposed to any significant biodegradation
